Data published in ChEMBL document CHEMBL1681681, “Synthesis and anti-migrative evaluation of moverastin derivatives” (Bioorg Med Chem Lett, 2011).
pIC50: −log10 of the molar value.

What was measured:
[1] = Antimigratory activity against human EC17 cells assessed as inhibition of migration after 24 hrs by chemotaxis cell chamber assay; format: functional, cell-based; conditions: EC17, 24 h
Outline: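 Chemotaxis chamber: EC17 cells in upper chamber with graded compound concentrations; lower chamber holds EC17-conditioned medium (from 24 h cultures in RPMI1640 + 1% FBS) as chemoattractant. After 24 h, cells migrated through the filter to its lower side are counted. Counts are mean SD of five fields. IC50 is derived from these counts.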

[2] = Cytotoxicity against human EC17 cells assessed as cell viability by trypan blue dye; format: cell-based
Outline: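 EC17 cells are tested for viability by trypan blue dye exclusion. The 50% inhibitory concentration for viability is estimated from this assay.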

[3] = target: Protein farnesyltransferase (Homo sapiens, UniProt P49354+P49356); assay: Inhibition of protein farnesyltransferase from human EC17 cells using [3H]FPP and […]-H-Ras; format: cell-based
Outline: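 FTase is partially purified from EC17 cells. It is incubated with [3H]-farnesylpyrophosphate plus recombinant GST-H-Ras as substrates, with or without test compound. Compounds are tested up to 100 µM.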

Structure (SMILES)	pIC50 [1]	pIC50 [3]	pIC50 [2]
C=C(CCC12CC3CC(CC(C3)C1)C2)C(O)Cc1c(O)cc(C)c(C=O)c1O (centres undefined)	5.19	< 4.00	4.26
C=C(CCc1c(C)cccc1C)C(O)Cc1c(O)cc(C)c(C=O)c1O (centres undefined)	4.97	< 4.00	4.35
C=C(C)C(O)Cc1c(O)cc(C)c(C=O)c1O (centres undefined)	4.52	< 4.00	< 3.89
C=C(CC[C@@]1(C)[C@H](C)CCC(=O)[C@@H]1C)C(O)Cc1c(O)cc(C)cc1O (some centres undefined)	4.67	< 4.00	< 4.55
C=C(CC/C=C(\C)CCC=C(C)C)C(O)Cc1c(O)cc(C)c(C=O)c1O (centres undefined)	5.12	< 4.00	< 4.10
C=C(CC[C@@]1(C)[C@H](C)CCC(=O)[C@@H]1C)[C@H](O)Cc1c(O)cc(C)c(C=O)c1O [MOVERASTIN A]	5.14	< 4.00	< 4.11
C=C(CC[C@H]1[C@@H](C)CCCC1(C)C)C(O)Cc1c(OC)cc(C)c(C=O)c1O (relative stereo)	5.34	< 4.00	4.74
C=C(CCC1CCCCC1)C(O)Cc1c(O)cc(C)c(C=O)c1O (centres undefined)	5.07	< 4.00	4.06

Compounds with a higher pIC50 [1], results first:

pIC50 [1]	pIC50 [3]	Structure (SMILES)	pIC50 [2]
5.66	< 4.00	C=C(CC[C@H]1[C@@H](C)CCCC1(C)C)C(O)Cc1c(O)cc(C)cc1O (relative stereo)	4.77
5.70	4.83	C=C(CC[C@H]1[C@@H](C)CCCC1(C)C)C(O)Cc1c(O)cc(C)c(C=O)c1O (relative stereo)	4.34
5.67	< 4.00	Cc1cc(O)c(CC(O)C(C)CC[C@H]2[C@@H](C)CCCC2(C)C)c(O)c1C=O (relative stereo)	4.80
5.36	< 4.00	C=C(CC[C@H]1[C@@H](C)CCCC1(C)C)C(=O)Cc1c(O)cc(C)c(C=O)c1O (relative stereo)	4.74
5.70	< 4.00	Cc1cc(O)c2c(c1C=O)OCC(CC[C@H]1[C@@H](C)CCCC1(C)C)=CC2 (relative stereo)	4.74
